Screening results as filed in PubChem BioAssay.
MEKK2wt PB1 HTS = modulators of MEK5 binding to wildtype MEKK2, primary screen, biochemical, multiplex bead flow cytometry, Alexa488-MEK5; Mitogen-activated protein kinase kinase kinase 2 (Homo sapiens), Q9Y2U5; Alexa488-MEK5 binding to MEKK2 WT; actives lie on both sides; binding response (% of control), % at 10 µM; actives 1.1% (n = 290,000); AID 1531, 2009; in the data active = binding response below about 67% or above about 130%
Efflux pump inh = inhibitors of Candida efflux pumps in yeast, primary screen, S. cerevisiae, Nile Red, multiplex; S. cerevisiae Candida pump triplex; inhibition, % at 10 µM; actives 0.44% (n = 330,000); AID 485275, 2010;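 active = plate passing quality check with inhibition over a set limit, or well fluorescence over plate mean plus 4 SD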;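 also: Nile Red retained in pooled yeast measured as flow cytometry median fluorescence; 0% = buffer negative control and 100% = Enniatin B positive control; higher means more Nile Red kept so more efflux inhibition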
ABCG2 inh = ABCG2 efflux pump inhibitors, primary screen, multiplex with ABCB1, IgMXP3 cells, flow cytometry; JC-1 efflux; actives 0.1% (n = 190,000); inhibition, % at 6.6 µM; Broad substrate specificity ATP-binding cassette transporter ABCG2 (Homo sapiens), Q9UNQ0; AID 1325, 2008;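 active = inhibition above 80%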;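 also: 0% = DMSO and 100% = nicardipine control wells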
Target sequence (Q9UNQ0 whole entry, looked up): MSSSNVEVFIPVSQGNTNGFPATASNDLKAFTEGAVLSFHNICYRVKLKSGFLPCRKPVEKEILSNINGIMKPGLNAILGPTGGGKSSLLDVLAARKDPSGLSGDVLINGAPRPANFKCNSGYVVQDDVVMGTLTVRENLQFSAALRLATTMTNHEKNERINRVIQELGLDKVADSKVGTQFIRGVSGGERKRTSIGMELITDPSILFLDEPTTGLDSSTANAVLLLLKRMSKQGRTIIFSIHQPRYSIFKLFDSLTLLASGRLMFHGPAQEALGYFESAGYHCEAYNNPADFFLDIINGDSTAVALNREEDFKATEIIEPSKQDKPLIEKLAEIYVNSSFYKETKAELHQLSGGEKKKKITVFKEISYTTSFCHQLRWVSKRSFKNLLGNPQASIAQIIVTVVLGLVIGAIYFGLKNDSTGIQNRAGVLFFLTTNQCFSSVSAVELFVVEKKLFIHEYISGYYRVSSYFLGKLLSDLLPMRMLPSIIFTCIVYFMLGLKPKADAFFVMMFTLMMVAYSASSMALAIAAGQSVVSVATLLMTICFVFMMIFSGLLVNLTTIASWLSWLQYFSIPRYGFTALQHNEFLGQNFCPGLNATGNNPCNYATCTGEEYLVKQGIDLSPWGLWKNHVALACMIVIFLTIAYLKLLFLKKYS
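Assay system – ABCG2 IgMXP3 and barcoded ABCB1 CCRF-Adr cell mix · Input – 3 million cells/mL in well · Reagent – JC-1 fluorescent substrate · Compound – single test compound dose, 6.6 µM final · Timing – 10 min exposure at 25 °C with rotation, no wash · Detection – flow cytometry of retained JC-1 fluorescence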
MEKK2 mut-MEK5 = MEK5 binding signal on mutant MEKK2 PB1, primary screen, biochemical, multiplex bead flow cytometry, Alexa488-MEK5. Alexa488-MEK5 binding to MEKK2 mutant. percent response, % at 10 µM. actives 0.35% (n = 290,000). AID 1530, 2009; in the data active = percent response above about 24%, passing the limit was not always enough
MEKK3 PB1 HTS = modulators of MEKK3-MEK5 PB1 binding, primary screen, biochemical, wildtype MEKK3, multiplex bead flow cytometry, Alexa488-MEK5; bead-based flow cytometry, Alexa488-MEK5 binding to MEKK3; actives lie on both sides; 0 = blocked by unlabeled MEK5, 100 = vehicle; actives 1.4% (n = 290,000); Mitogen-activated protein kinase kinase kinase 3 (Homo sapiens), Q99759; AID 1529, 2009; binding response (% of control), % at 10 µM;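 active = binding response more than 3 SD above or below the average of its plate-row segment, actives on both sides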;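 also: Alexa488 bead fluorescence after subtracting the streptavidin-only scavenger bead signal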
ABCB1 block = ABCB1 efflux pump inhibitors, primary screen, cell-based, multiplex, flow cytometry, ABCG2 counter-screen | ATP-dependent translocase ABCB1 (Homo sapiens), P08183 | CCRF-Adr cells, JC-1 efflux | inhibition, % at 6.6 µM | actives 0.067% (n = 190,000) | AID 1326, 2008; in the data active = inhibition above about 40%;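 also: 0% = vehicle and 100% = reference inhibitor; higher value means more JC-1 retained so stronger ABCB1 efflux block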
Yeast cmpd fluor = counter-screen for efflux pump inhibitors: compound fluorescence; shares compounds with Efflux pump inh; S. cerevisiae AD/pABC3, flow cytometry; actives 4% (n = 1,700); fluorescence ratio to DMSO, % at 10 µM; AID 588517;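 active = fluorescence ratio to DMSO above its plate's cutoff, the plate mean ratio plus 5 SD, cut at about 210% in these data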;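 also: unstained yeast with no Nile Red so the signal is compound autofluorescence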
CaMdr1 efflux inh = inhibitors of Candida albicans Mdr1 efflux, confirmation, flow cytometry, singleplex, Cherry Pick1 set | shares compounds with Efflux pump inh | S. cerevisiae AD/CaMDR1, Nile Red efflux | inhibition, % at 10 µM | actives 1% (n = 1,700) | AID 588518, 2011; in the data active = inhibition above about 26%;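 also: 0% = DMSO vehicle and 100% = reference inhibitor; higher means more Nile Red retained so more efflux inhibition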
CaCdr2 efflux inh = inhibitors of Candida albicans Cdr2 efflux pump, confirmation, S. cerevisiae AD/CaCDR2, flow cytometry, cherry pick 1, singleplex. Nile Red retention. actives 4% (n = 1,700). Nile Red retention ratio vs DMSO, % at 10 µM. shares compounds with Efflux pump inh; in the data active = Nile Red retention ratio vs DMSO above about 190%;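 also: higher ratio means more blocking of Cdr2 efflux of the dye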
CaCdr1 efflux inh = inhibitors of Candida albicans Cdr1 efflux pump, confirmation, S. cerevisiae AD/CaCDR1, flow cytometry, cherry pick 1, singleplex. Nile Red efflux. actives 1% (n = 1,700). AID 588522, 2011. shares compounds with Efflux pump inh. inhibition, % at 10 µM;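 active = inhibition above the screen-wide mean plus twice its standard deviation, cut at about 32% in these data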
Starred values were filed as active, the others as inactive. Sampled rows, rich in hits. Any-hit rate of the full collection: about 2.5%.

How did COC(=O)[C@H](Cc1ccccc1)NC(=O)c1cc(COc2c(F)cccc2F)on1 do in these assays?
MEKK2wt PB1 HTS: 98; Efflux pump inh: 0; MEKK2 mut-MEK5: -1; MEKK3 PB1 HTS: 98; Yeast cmpd fluor: 92; CaMdr1 efflux inh: 0; CaCdr2 efflux inh: 106; CaCdr1 efflux inh: 0

Results for Cc1ccc(OCc2cc(C(=O)NCC(C)(C)N3CCOCC3)no2)cc1C ?
MEKK2wt PB1 HTS: 97; Efflux pump inh: 2; MEKK2 mut-MEK5: -4; MEKK3 PB1 HTS: 98; Yeast cmpd fluor: 98; CaMdr1 efflux inh: 0; CaCdr2 efflux inh: 98; CaCdr1 efflux inh: 1

Results for O=C(CCn1cccn1)Nc1ccc2c(c1)OCCO2 ?
MEKK2wt PB1 HTS: 98; Efflux pump inh: 0; MEKK2 mut-MEK5: 2; MEKK3 PB1 HTS: 97

What do the screens show for `C/C(=N/NC(=O)CN1CCN(Cc2ccccc2Cl)CC1)c1ccncc1`?
MEKK2wt PB1 HTS: 109; Efflux pump inh: 0; ABCG2 inh: 0; MEKK2 mut-MEK5: 8; MEKK3 PB1 HTS: 98; ABCB1 block: 0

What do the screens show for `Nc1cc(N2CCCC2)c(Cl)cc1[N+](=O)[O-]`?
MEKK2wt PB1 HTS: 99; Efflux pump inh: 0; ABCG2 inh: 5; MEKK2 mut-MEK5: -1; MEKK3 PB1 HTS: 100; ABCB1 block: 1

Results for Cc1ccc(S(=O)(=O)N2CCOCC2)cc1NC(=O)COC(=O)CNC(=O)c1ccccc1 ?
MEKK2wt PB1 HTS: 104; Efflux pump inh: 9.1*; ABCG2 inh: -2; MEKK2 mut-MEK5: 0; MEKK3 PB1 HTS: 102; ABCB1 block: 0; Yeast cmpd fluor: 102; CaMdr1 efflux inh: 0; CaCdr2 efflux inh: 101; CaCdr1 efflux inh: 0

Results for O=C(CCNC(=O)c1ccccc1)N/N=C/c1ccc([N+](=O)[O-])cc1 ?
MEKK2wt PB1 HTS: 102; Efflux pump inh: 0; ABCG2 inh: 5; MEKK2 mut-MEK5: -1; MEKK3 PB1 HTS: 104; ABCB1 block: 1

What do the screens show for `Fc1cccc(Nc2nc3ccccc3n3nnnc23)c1`?
MEKK2wt PB1 HTS: 105; Efflux pump inh: 0; ABCG2 inh: 6; MEKK2 mut-MEK5: 3; MEKK3 PB1 HTS: 107; ABCB1 block: 0

Results for CC(CNC(=O)c1ccc(OC2CCN(Cc3ccccn3)CC2)cc1)c1ccccc1 (centres undefined) ?
MEKK2wt PB1 HTS: 109; Efflux pump inh: 5.3*; MEKK2 mut-MEK5: 4; MEKK3 PB1 HTS: 101; Yeast cmpd fluor: 102; CaMdr1 efflux inh: 0; CaCdr2 efflux inh: 96; CaCdr1 efflux inh: 0

How did Cn1c(SCc2nn[nH]n2)nc2c1c(=O)n(Cc1ccccc1Cl)c(=O)n2C do in these assays?
MEKK2wt PB1 HTS: 95; Efflux pump inh: 0; ABCG2 inh: -1; MEKK2 mut-MEK5: -3; MEKK3 PB1 HTS: 103; ABCB1 block: 0

What do the screens show for `NS(=O)(=O)c1ccc(NC(=O)CSc2nnc(Cc3cccs3)n2-c2ccccc2)cc1`?
MEKK2wt PB1 HTS: 105; Efflux pump inh: 0; ABCG2 inh: 1; MEKK2 mut-MEK5: 3; MEKK3 PB1 HTS: 105; ABCB1 block: 0; Yeast cmpd fluor: 104; CaMdr1 efflux inh: 0; CaCdr2 efflux inh: 97; CaCdr1 efflux inh: 0

How did CC1CCCC(NC(=O)CSc2ccc(F)cc2)C1C (centres undefined) do in these assays?
MEKK2wt PB1 HTS: 91; Efflux pump inh: 0; ABCG2 inh: 0; MEKK2 mut-MEK5: -1; MEKK3 PB1 HTS: 88; ABCB1 block: 0

Results for COc1cccc(CN2CCC(n3nccc3NC(=O)CCOc3ccccc3)CC2)c1 ?
MEKK2wt PB1 HTS: 117; Efflux pump inh: 0; MEKK2 mut-MEK5: 9; MEKK3 PB1 HTS: 104

What do the screens show for `COc1ccc(NC(=O)Cn2ncn3nc(-c4ccc(OC)cc4)cc3c2=O)cc1`?
MEKK2wt PB1 HTS: 99; Efflux pump inh: 0; MEKK2 mut-MEK5: 2; MEKK3 PB1 HTS: 100

What do the screens show for `O=c1[nH]c(C2CCN(S(=O)(=O)c3ccc(S(=O)(=O)NC4CC4)cc3)CC2)nc2c1nnn2Cc1ccccc1`?
MEKK2wt PB1 HTS: 104; Efflux pump inh: 0; MEKK2 mut-MEK5: -2; MEKK3 PB1 HTS: 105

What do the screens show for `COc1cc(OC)cc(C(=O)NNC(=S)NC2CC2)c1`?
MEKK2wt PB1 HTS: 104; Efflux pump inh: 0; ABCG2 inh: 6; MEKK2 mut-MEK5: 3; MEKK3 PB1 HTS: 99; ABCB1 block: 2

What do the screens show for `CCN(CC)S(=O)(=O)c1ccc(OC)c(NC(=O)c2cccc([N+](=O)[O-])c2C)c1`?
MEKK2wt PB1 HTS: 105; Efflux pump inh: 0; MEKK2 mut-MEK5: 0; MEKK3 PB1 HTS: 100

What do the screens show for `O=C(CSc1nc2ncccc2[nH]1)Nc1ccc2c(c1)OCO2`?
MEKK2wt PB1 HTS: 99; Efflux pump inh: 0; MEKK2 mut-MEK5: -5; MEKK3 PB1 HTS: 98
